Test results: ChEMBL document CHEMBL1255538, “Synthesis and molecular docking study of novel coumarin derivatives containing 4,5-dihydropyrazole moiety as potential antitumor agents” (Bioorg Med Chem Lett, 2010); call rule not given here
pIC50: −log10 of the molar value. ≈ marks a conversion by molar mass, not a printed value.

Tests used:
[1] = target: DNA polymerase I, thermostable (Thermus aquaticus, UniProt P19821); test: Inhibition of Taq polymerase; conditions: for pIC50: read-out: IC50
Procedure, shortened: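 Taq polymerase inhibition was monitored alongside the modified TRAP assay to detect interference with the amplification step. IC50 was the concentration giving 50% Taq polymerase inhibition.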

A-431 = test: Cytotoxicity against human A431 cells after 48 hrs by MTT assay; type: functional, cell-based
Procedure, shortened: (§1)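 Tumour cells grown to log phase in RPMI 1640 with 10% FBS, seeded at 3 × 10⁴ cells/mL, preincubated 24 h at 37 °C, 5% CO₂. Test samples at pre-set concentrations were added to 6 wells, with 5-fluorouracil as positive reference, for 48 h. MTT was then added for 4 h, formazan was dissolved in DMSO and absorbance read at 570 nm. IC50 from three experiments in triplicate, mean ± SD.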

PC-3 = test: Cytotoxicity against human PC3 cells after 48 hrs by MTT assay; type: functional, cell-based; procedure, shortened: as §1
[2] = target: Telomerase reverse transcriptase (Homo sapiens, UniProt O14746); test: Inhibition of telomerase in human SGC7901 cells by TRAP assay; type: cell-based, SGC-7901; conditions: for pIC50: read-out: IC50; for IC50: sgc-7901
Procedure, shortened: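 Modified TRAP assay using SGC-7901 cell extract as the telomerase source. IC50 taken from three experiments in triplicate, mean ± SD.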

SGC-7901 [3] = test: Cytotoxicity against human SGC7901 cells after 48 hrs by MTT assay; type: functional, cell-based; procedure, shortened: as §1
SGC-7901 [4] = test: Selectivity index, ratio of IC50 for Taq polymerase to IC50 for telomerase in human SGC7901 cells; type: cell-based
Procedure, shortened: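 Ratio of the concentration giving 50% Taq polymerase inhibition to the concentration giving 50% telomerase inhibition. Telomerase was measured by modified TRAP with SGC-7901 cell extract.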

[5] = Homo sapiens, A-431, 48 h, read-out: IC50
[6] = Homo sapiens, PC-3, 48 h, read-out: IC50
[7] = Homo sapiens, SGC-7901, 48 h, read-out: IC50

Sequence of DNA polymerase I, thermostable (P19821 whole entry): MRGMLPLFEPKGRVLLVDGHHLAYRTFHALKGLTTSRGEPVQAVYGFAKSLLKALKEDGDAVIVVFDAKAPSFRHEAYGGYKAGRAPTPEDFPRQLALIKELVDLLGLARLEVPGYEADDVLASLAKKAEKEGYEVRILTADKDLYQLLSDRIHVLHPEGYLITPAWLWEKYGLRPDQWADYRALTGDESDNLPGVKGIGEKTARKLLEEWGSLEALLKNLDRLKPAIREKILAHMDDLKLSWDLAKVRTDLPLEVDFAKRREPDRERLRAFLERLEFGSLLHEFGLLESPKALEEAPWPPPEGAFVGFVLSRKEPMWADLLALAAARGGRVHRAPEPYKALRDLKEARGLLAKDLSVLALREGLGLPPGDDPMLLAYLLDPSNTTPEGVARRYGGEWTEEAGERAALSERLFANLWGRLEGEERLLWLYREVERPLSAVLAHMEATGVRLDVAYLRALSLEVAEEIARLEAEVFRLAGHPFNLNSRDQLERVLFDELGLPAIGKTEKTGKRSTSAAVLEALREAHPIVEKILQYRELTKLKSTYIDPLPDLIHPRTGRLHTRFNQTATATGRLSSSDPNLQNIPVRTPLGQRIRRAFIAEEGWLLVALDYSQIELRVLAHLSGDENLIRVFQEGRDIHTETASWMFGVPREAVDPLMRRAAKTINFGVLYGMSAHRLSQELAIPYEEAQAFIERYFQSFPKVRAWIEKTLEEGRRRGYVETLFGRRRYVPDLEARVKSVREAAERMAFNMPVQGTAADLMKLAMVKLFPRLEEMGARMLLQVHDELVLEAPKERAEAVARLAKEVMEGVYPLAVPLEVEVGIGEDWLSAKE
Sequence of Telomerase reverse transcriptase (O14746 whole entry): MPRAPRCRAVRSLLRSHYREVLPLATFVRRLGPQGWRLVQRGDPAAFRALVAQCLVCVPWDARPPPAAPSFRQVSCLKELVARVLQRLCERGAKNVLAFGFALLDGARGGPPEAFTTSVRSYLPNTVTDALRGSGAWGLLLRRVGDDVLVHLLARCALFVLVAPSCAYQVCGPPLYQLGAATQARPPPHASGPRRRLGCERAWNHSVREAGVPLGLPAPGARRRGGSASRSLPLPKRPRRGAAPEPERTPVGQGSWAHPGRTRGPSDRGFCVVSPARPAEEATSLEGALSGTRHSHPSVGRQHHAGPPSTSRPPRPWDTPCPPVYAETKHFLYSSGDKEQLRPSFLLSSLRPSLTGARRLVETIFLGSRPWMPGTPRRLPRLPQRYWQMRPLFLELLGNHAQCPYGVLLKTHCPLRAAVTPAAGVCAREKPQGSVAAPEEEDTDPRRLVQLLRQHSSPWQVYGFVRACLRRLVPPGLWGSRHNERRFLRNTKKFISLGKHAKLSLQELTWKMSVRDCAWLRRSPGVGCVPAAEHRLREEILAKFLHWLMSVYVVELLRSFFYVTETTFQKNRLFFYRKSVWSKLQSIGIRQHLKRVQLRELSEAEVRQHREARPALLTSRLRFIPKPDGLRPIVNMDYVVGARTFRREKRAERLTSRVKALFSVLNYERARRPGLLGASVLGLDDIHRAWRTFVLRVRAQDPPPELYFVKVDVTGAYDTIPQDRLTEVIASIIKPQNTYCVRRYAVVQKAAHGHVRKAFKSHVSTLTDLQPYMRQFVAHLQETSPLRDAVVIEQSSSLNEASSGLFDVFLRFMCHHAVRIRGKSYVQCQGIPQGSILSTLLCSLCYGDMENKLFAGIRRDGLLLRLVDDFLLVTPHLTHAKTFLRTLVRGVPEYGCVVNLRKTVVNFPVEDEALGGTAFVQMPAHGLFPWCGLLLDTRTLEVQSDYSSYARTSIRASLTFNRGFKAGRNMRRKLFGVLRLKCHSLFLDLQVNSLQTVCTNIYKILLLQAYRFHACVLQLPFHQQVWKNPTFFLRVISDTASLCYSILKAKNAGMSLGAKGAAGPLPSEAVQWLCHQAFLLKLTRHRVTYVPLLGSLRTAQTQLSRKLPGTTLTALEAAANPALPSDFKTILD

| Compound | pIC50 [1] | IC50 (A-431; [5]) [µg/mL] | IC50 (PC-3; [6]) [µg/mL] | pIC50 [2] | IC50 (SGC-7901 [3]; [7]) [µg/mL] | Selectivity Index (SGC-7901 [4]) | IC50 [1] | IC50 (A-431; a-431) | IC50 (PC-3; pc-3) | IC50 [2] | IC50 (SGC-7901 [3]; sgc-7901) |
| --- | --- | --- | --- | --- | --- | --- | --- | --- | --- | --- | --- |
| CC(=O)N1N=C(c2cc3ccccc3oc2=O)CC1c1ccccc1 (centres undefined) | 5.22 | 51.7 (≈ 156 µM) | 40.2 (≈ 121 µM) | 5.70 | 2.69 (≈ 8.09 µM) | 3 |  |  |  |  |  |
| COc1ccc(/C=C/C(=O)c2cc3ccccc3oc2=O)cc1 |  |  |  |  |  |  | Not Active | Not Active | Not Active | Not Active | Not Active |
| CC(=O)N1N=C(c2cc3ccccc3oc2=O)CC1c1ccccc1Cl (centres undefined) | 4.77 | 50.6 (≈ 138 µM) | 55.1 (≈ 150 µM) | 5.19 | 29.9 (≈ 81.6 µM) | 2.6 |  |  |  |  |  |
| CC1=NN(C=O)C(c2ccccc2O)C1 (centres undefined) |  |  | 65.1 (≈ 319 µM) |  |  |  | Not Active | Not Active |  | Not Active | Not Active |
| COc1ccc(C2CC(c3cc4ccccc4oc3=O)=NN2C(C)=O)cc1 (centres undefined) |  | 68.7 (≈ 190 µM) |  | 4.44 | 48.7 (≈ 134 µM) |  | Not Active |  | Not Active |  |  |
| O=c1[nH]cc(F)c(=O)[nH]1 [FLUOROURACIL] |  | 2.17 (≈ 16.7 µM) | 2.48 (≈ 19.1 µM) |  |  |  |  |  |  |  |  |
| CC(=O)N1N=C(c2cc3ccccc3oc2=O)CC1c1ccc(O)cc1 (centres undefined) | 4.23 | 73 (≈ 209 µM) | 58.7 (≈ 169 µM) | 4.54 | 35.9 (≈ 103 µM) | 2 |  |  |  |  |  |
| CC(=O)N1N=C(c2cc3c(Br)cccc3oc2=O)CC1c1ccccc1 (centres undefined) | 5.40 | 48.1 (≈ 117 µM) | 58.1 (≈ 141 µM) | 5.74 | 28.9 (≈ 70.3 µM) | 2.2 |  |  |  |  |  |
| CC(=O)N1N=C(c2cc3ccccc3oc2=O)CC1c1ccc(Cl)cc1Cl (centres undefined) | 4.68 | 68.7 (≈ 171 µM) | 46.7 (≈ 116 µM) | 5.02 | 39.9 (≈ 99.5 µM) | 2.1 |  |  |  |  |  |
| CC(=O)N1N=C(c2cc3c(Br)cccc3oc2=O)CC1c1ccc(O)cc1 (centres undefined) | 5.00 | 68.3 (≈ 160 µM) | 38.8 (≈ 90.7 µM) | 5.40 | 22.3 (≈ 52.3 µM) | 2.5 |  |  |  |  |  |
| CC[n+]1c(-c2ccccc2)c2cc(N)ccc2c2ccc(N)cc21 [HOMIDIUM BROMIDE] |  |  |  | 5.60 |  |  |  |  |  |  |  |
